Residue numbers refer to the chain shown, from its start.
What was measured:
Conditions in all cases: stereoisomer not certain
OR2A1 T73A R74C S168C = system: T1, OR2A1 T73A R74C S168C
T1 sequence (whole entry): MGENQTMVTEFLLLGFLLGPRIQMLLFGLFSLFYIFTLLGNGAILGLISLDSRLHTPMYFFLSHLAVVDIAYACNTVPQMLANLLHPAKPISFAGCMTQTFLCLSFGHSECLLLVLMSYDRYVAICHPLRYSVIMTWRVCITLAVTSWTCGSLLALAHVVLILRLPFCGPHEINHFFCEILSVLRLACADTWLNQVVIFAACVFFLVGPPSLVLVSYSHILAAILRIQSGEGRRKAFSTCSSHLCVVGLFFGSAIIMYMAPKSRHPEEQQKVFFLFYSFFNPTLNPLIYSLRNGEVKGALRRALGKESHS
How it was run: (§1)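 Values were gathered from published papers (main text and supplementary material), with extra details requested from the original authors when needed, and checked for typos and inconsistencies. Each receptor–molecule pair is called responsive (active) if the original authors judged the measured signal statistically different from baseline, and non-responsive (inactive) otherwise. Assay methods varied by source, often transient mammalian cell-line luciferase assays. Recorded details include cell line, G-protein, co-transfected protein and tags.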

OR2A12 (Homo sapiens) = target: T2, OR2A12 (Homo sapiens) (UniProt Q8NGT7)
T2 sequence (whole entry): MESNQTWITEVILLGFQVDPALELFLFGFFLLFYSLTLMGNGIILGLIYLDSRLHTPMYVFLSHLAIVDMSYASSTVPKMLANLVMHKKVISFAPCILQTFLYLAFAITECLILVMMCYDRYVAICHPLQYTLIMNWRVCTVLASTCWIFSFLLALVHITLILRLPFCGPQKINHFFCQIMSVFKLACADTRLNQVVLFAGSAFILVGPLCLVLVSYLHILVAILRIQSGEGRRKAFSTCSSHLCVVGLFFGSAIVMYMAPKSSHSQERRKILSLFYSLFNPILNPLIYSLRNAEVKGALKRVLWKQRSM
How it was run: as §1

OR2A14 (Homo sapiens) = target: T3, OR2A14 (Homo sapiens) (UniProt Q96R47)
T3 sequence (whole entry): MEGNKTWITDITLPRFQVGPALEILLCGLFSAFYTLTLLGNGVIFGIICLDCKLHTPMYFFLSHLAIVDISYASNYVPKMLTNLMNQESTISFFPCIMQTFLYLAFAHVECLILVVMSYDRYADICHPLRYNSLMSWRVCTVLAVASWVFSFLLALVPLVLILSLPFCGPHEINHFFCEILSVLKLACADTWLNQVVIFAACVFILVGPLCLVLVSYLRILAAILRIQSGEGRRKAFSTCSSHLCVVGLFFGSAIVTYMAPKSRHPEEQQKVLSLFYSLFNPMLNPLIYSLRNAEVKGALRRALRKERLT
How it was run: as §1

OR2A2 (Homo sapiens) = target: T4, OR2A2 (Homo sapiens) (UniProt Q6IF42)
T4 sequence (whole entry): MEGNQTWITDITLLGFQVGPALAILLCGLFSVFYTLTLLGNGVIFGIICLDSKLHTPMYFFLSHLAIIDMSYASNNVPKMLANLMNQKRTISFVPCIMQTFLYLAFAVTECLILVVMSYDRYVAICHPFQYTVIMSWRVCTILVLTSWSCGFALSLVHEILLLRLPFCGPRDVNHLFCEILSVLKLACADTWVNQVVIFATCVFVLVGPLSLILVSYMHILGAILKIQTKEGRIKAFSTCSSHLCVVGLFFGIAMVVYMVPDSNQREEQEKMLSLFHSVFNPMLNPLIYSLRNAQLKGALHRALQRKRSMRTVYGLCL
How it was run: as §1

OR2A25 (Homo sapiens) = target: T5, OR2A25 (Homo sapiens) (UniProt A4D2G3)
T5 sequence (whole entry): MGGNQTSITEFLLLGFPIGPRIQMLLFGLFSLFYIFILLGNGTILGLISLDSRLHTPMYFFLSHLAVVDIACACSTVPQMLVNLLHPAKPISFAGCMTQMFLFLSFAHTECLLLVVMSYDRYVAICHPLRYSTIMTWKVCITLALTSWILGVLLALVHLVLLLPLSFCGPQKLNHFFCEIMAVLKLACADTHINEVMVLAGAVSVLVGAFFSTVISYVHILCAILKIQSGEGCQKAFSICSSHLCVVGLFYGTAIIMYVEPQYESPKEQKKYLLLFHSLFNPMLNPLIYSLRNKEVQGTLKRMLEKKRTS
How it was run: as §1

OR2A2 = system: T6, OR2A2
T6 sequence (whole entry): T4 sequence (whole entry) with F280L
How it was run: as §1

OR2A4 (Homo sapiens) = target: T7, OR2A4 (Homo sapiens) (UniProt O95047)
T7 sequence (whole entry): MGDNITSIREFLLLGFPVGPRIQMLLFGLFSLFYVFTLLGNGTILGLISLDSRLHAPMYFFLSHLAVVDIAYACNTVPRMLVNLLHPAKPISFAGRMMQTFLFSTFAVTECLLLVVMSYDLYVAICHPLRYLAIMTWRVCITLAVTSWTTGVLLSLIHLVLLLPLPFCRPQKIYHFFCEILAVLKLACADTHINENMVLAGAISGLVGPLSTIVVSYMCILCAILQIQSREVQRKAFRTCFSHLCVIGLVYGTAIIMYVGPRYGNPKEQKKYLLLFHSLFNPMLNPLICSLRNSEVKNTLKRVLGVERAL
How it was run: as §1

OR2A5 (Homo sapiens) = target: T8, OR2A5 (Homo sapiens) (UniProt Q96R48)
T8 sequence (whole entry): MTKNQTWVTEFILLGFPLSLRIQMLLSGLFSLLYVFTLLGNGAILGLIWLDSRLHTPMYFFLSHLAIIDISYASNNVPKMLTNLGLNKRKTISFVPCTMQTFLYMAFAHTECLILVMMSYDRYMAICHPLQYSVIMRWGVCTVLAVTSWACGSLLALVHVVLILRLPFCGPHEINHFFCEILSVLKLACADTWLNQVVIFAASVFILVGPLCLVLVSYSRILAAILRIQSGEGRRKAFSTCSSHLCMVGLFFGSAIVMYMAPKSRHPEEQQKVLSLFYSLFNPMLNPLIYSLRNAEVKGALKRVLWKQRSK
How it was run: as §1

OR2A5 I126V A202S A255T = system: T9, OR2A5 I126V A202S A255T
T9 sequence (whole entry): T8 sequence (whole entry) with I126V, A202S, A255T
How it was run: as §1

OR2A7 (Homo sapiens) = target: T10, OR2A7 (Homo sapiens) (UniProt Q96R45)
T10 sequence (whole entry): T7 sequence (whole entry) with R9T, R238C, V250F
How it was run: as §1

OR2A7 = system: T11, OR2A7
T11 sequence (whole entry): T7 sequence (whole entry) with R238C, V250F
How it was run: as §1

OR2AE1 (Homo sapiens) = target: T12, OR2AE1 (Homo sapiens) (UniProt Q8NHA4)
T12 sequence (whole entry): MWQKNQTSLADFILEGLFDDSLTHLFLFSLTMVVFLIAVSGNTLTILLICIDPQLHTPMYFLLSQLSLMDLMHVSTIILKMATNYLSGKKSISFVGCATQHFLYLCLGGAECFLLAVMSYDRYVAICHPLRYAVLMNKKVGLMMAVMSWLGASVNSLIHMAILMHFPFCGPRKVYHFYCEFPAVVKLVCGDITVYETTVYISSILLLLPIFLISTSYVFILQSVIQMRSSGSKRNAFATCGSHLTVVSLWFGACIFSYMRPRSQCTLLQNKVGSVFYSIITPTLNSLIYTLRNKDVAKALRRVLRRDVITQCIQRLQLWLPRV
How it was run: as §1

OR2AG1 (Homo sapiens) = target: T13, OR2AG1 (Homo sapiens) (UniProt Q9H205)
T13 sequence (whole entry): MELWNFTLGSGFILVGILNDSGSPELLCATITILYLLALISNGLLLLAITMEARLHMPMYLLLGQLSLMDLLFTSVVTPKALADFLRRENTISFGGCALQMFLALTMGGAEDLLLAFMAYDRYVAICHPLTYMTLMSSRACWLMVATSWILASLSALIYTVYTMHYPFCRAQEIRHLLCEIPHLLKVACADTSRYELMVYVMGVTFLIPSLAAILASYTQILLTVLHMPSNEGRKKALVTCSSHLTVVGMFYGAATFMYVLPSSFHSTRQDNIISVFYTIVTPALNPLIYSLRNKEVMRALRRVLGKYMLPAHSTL
How it was run: as §1

OR2AG2 (Homo sapiens) = target: T14, OR2AG2 (Homo sapiens) (UniProt A6NM03)
T14 sequence (whole entry): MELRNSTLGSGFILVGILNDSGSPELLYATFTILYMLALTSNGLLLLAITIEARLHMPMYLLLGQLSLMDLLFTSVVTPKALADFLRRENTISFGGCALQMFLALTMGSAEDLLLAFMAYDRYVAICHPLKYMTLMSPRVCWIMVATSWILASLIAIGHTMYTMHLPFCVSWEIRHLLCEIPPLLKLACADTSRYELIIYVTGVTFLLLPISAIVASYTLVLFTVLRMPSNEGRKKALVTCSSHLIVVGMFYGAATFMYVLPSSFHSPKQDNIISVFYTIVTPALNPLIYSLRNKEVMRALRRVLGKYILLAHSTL
How it was run: as §1

OR2AK2 (Homo sapiens) = target: T15, OR2AK2 (Homo sapiens) (UniProt Q8NG84)
T15 sequence (whole entry): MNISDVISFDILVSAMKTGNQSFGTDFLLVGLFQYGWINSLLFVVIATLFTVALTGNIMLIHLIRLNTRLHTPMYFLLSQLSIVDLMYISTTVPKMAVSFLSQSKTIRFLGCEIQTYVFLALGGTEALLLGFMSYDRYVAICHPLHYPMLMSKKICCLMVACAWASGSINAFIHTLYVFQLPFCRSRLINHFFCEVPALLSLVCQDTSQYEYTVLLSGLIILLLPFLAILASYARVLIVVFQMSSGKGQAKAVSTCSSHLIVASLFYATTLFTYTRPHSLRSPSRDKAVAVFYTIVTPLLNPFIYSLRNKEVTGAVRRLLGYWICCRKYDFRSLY
How it was run: as §1

OR2AP1 (Homo sapiens) = target: T16, OR2AP1 (Homo sapiens) (UniProt Q8NGE2)
T16 sequence (whole entry): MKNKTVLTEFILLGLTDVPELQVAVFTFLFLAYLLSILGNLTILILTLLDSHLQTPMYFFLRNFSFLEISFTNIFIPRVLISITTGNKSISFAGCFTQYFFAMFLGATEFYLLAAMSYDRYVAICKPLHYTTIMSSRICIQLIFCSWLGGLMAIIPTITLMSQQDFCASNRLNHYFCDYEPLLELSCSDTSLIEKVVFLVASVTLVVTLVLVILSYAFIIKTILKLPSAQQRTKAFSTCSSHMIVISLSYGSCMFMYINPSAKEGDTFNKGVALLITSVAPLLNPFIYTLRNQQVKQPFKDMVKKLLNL
How it was run: as §1

OR2AT4 (Homo sapiens) = target: T17, OR2AT4 (Homo sapiens) (UniProt A6NND4)
T17 sequence (whole entry): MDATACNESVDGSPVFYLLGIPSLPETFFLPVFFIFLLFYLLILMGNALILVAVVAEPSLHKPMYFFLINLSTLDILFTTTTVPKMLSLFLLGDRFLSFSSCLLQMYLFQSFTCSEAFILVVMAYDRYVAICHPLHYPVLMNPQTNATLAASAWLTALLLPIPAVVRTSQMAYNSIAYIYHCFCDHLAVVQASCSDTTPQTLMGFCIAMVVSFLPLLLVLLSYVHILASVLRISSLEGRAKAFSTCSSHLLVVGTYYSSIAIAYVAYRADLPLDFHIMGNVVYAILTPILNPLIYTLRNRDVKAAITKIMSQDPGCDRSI
How it was run: as §1

OR2B11 (Homo sapiens) = target: T18, OR2B11 (Homo sapiens) (UniProt Q5JQS5)
T18 sequence (whole entry): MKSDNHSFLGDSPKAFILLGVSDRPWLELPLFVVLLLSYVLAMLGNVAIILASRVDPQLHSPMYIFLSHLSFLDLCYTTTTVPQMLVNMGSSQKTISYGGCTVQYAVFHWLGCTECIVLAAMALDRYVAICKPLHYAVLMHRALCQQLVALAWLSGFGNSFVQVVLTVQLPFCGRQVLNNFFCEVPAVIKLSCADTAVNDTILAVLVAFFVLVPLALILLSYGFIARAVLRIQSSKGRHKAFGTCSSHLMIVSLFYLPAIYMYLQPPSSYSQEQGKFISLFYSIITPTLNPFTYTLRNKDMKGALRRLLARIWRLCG
How it was run: as §1

OR2B2 (Homo sapiens) = target: T19, OR2B2 (Homo sapiens) (UniProt Q9GZK3)
T19 sequence (whole entry): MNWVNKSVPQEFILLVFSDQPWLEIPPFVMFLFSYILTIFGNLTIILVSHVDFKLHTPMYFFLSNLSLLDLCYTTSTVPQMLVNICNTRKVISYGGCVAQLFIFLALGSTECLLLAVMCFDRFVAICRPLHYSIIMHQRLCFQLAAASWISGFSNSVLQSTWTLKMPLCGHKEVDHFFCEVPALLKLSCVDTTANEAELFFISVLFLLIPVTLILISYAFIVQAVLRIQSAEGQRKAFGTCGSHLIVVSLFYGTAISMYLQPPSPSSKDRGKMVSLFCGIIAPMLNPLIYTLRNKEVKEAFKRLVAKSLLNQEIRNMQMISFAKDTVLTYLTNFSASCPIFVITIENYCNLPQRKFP
How it was run: as §1

OR2AJ1 (Homo sapiens) = target: T20, OR2AJ1 (Homo sapiens) (UniProt Q8NGZ0)
T20 sequence (whole entry): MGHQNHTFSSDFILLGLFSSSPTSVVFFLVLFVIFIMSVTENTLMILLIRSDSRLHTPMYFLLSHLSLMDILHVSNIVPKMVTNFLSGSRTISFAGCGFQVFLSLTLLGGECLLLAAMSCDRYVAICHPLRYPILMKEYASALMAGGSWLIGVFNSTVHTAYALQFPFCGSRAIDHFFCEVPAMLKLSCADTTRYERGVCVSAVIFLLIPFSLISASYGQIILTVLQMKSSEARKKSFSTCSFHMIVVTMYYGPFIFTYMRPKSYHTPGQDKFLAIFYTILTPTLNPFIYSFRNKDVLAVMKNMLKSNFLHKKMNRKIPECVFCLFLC
How it was run: as §1

Measured: odorant receptor agonist call

Cc1cnc(C)c(C)n1
not listed: OR2AJ1 (Homo sapiens)
inactive: all other assays above

CCC(O)CC
inactive: OR2A7 (Homo sapiens)

CC(CC=O)c1ccccc1 (configuration not stated)
inactive: OR2A7 (Homo sapiens)

CCCCCC(S)C(C)CO (configuration not stated)
active: OR2AK2 (Homo sapiens) | OR2B2 (Homo sapiens)
not listed: OR2A1 T73A R74C S168C | OR2A2 | OR2A5 I126V A202S A255T | OR2A7
inactive: all other assays above
